# Source: ChEMBL document CHEMBL3526151, “Reversible disulfide formation of the glutamate carboxypeptidase II inhibitor E2072 results in prolonged systemic exposures in vivo” (Drug Metab Dispos, 2012)
# Legend:
# [1] = Cmax in Sprague-Dawley rat at 30 mg/kg, po administered via gavage measured under fasted conditions by LC-MS/MS analysis; assay type: ADME, organism-based; parameters: dose 30 mg/kg, route oral; conditions: in vivo
# How it was run: (§1)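 Fasted male Sprague-Dawley rats (280–330 g) received 0.1, 1, 10 or 30 mg/kg by oral gavage in 50 mM HEPES buffered saline, pH 7.4. Blood drawn at 0.25–24 h into heparin/NEM tubes; plasma analyzed by LC-MS/MS. Cmax taken as observed. AUC by linear trapezoidal rule with extrapolation by λz. Cl/F and Vd/F reported. Mean ± S.D., n = 4–9.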
# [2] = Protein binding in Sprague-Dawley rat serum at 10 uM after 1 hr by LC-MS/MS analysis; assay type: ADME, cell-free; conditions: read-out: PB (converted)
# How it was run: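 Serum from the named species spiked to 10 μM and held 1 h at 37°C, then ultrafiltered through a 5000 Da cutoff device (45 min, 37°C, 1800g). Filtrate and unfiltered serum extracted and measured by LC-MS/MS; % bound = 100 − (Cu/Cs × 100).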
# [3] = Tmax in Sprague-Dawley rat at 10 mg/kg, po administered via gavage measured under fed conditions by LC-MS/MS analysis; assay type: ADME, organism-based; parameters: dose 10 mg/kg, route oral; conditions: in vivo
# How it was run: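 Nonfasted male Sprague-Dawley rats gavaged once at 10 mg/kg in 50 mM HEPES-buffered saline pH 7.4. Blood into heparin/NEM tubes at 0, 0.25, 0.5, 1, 2, 4, 6, 8 and 24 h. Plasma analysed by LC-MS/MS; Tmax taken as the observed value.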
# [4] = AUC(0 to last) in Sprague-Dawley rat at 10 mg/kg, iv by LC-MS/MS analysis; assay type: ADME, organism-based; parameters: time 0 - last, dose 10 mg/kg, route intravenous; conditions: plasma
# How it was run: (§2)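 Male Sprague-Dawley rats dosed intravenously at 10 mg/kg (n = 6). Blood sampling extended to 7 days into heparin tubes containing NEM. Plasma assayed for parent and homodisulfide by LC-MS/MS, calibration range 1–5000 ng/ml. Noncompartmental analysis, t1/2 = 0.693/λz. Mean ± S.D.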
# [5] = Half life in Sprague-Dawley rat at 30 mg/kg, iv administered as bolus injection measured under fasted conditions by LC-MS/MS analysis; assay type: ADME, organism-based; parameters: dose 30 mg/kg, route intravenous; conditions: in vivo
# [6] = Cmax in Sprague-Dawley rat liver at 10 mg/kg, po administered as single dose measured per gm of tissue by LC-MS/MS analysis; assay type: ADME, organism-based; parameters: dose 10 mg/kg, route oral
# How it was run: (§3)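 Male Sprague-Dawley rats were dosed orally with 10 mg/kg/day, either once or daily for 5 days; n = 4 per group. Blood was taken by cardiac puncture and liver, kidney, brain and sciatic nerve were collected at 0–8 h post-dose. Tissues were homogenized in PBS containing NEM at equal volume per gram. NEM-derivatized analyte was extracted with methanol and quantified by LC-MS/MS (1–5000 ng/ml). Cmax is the observed value.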
# [7] = Phase 2 metabolic stability in rat liver microsomes assessed as compound remaining at 10 uM measured for 1 hr by LC-MS/MS analysis; assay type: ADME; conditions: read-out: Stability
# How it was run: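 Glucuronidation in liver microsomes of the named species, 0.5 mg/ml protein, compound at 10 μM final, in 50 mM Tris-HCl pH 7.5 with 8 mM MgCl2 and 25 μg/ml alamethicin. Preincubated at 37°C, then started with 2 mM UDPGA (final); cofactor-free controls run alongside. Duplicate reactions, sampled up to 1 h, quenched with cold acetonitrile plus internal standard; disappearance followed by LC-MS/MS.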
# [8] = Phase 1 metabolic stability in human liver microsomes assessed as compound remaining at 10 uM measured for 1 hr by LC-MS/MS analysis in absence of cofactors; assay type: ADME; conditions: read-out: Stability
# How it was run: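 Cofactor-free controls were run for each microsomal incubation: 0.5 mg/ml liver microsomes with 10 µM compound, omitting cofactors, so that cofactor-independent degradation could be measured. Samples were taken up to 1 h, quenched with acetonitrile containing internal standard, and the percent remaining was determined by LC-MS/MS.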
# [9] = AUC(0 to last) in Sprague-Dawley rat at 0.1 mg/kg, iv administered as bolus injection measured under fasted conditions by LC-MS/MS analysis; assay type: ADME, organism-based; parameters: time 0 - last, dose 0.1 mg/kg, route intravenous; conditions: plasma
# How it was run: (§4)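 Male Sprague-Dawley rats (280–330 g), jugular vein cannulated, fasted overnight until 4 h post-dose. Single tail-vein bolus of 0.1, 1, 10 or 30 mg/kg in 50 mM HEPES buffered saline, pH 7.4. Blood drawn 0–24 h into heparin tubes containing NEM. Plasma quantified by LC-MS/MS after NEM derivatization. Noncompartmental analysis: AUClast by linear trapezoidal rule, Cl = dose/AUC0-∞. Mean ± S.D., n = 4–9.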
# [10] = Half life in Sprague-Dawley rat at 10 mg/kg, iv administered as bolus injection measured under fasted conditions by LC-MS/MS analysis; assay type: ADME, organism-based; parameters: dose 10 mg/kg, route intravenous; conditions: in vivo
# Rattus norvegicus = assay: Analgesic activity in Sprague-Dawley rat chronic constriction injury model assessed as change in paw withdrawal latency at 10 mg/kg/day, po measured 4 days after drug treatment cessation (reference value: -2.85 +/-0.32 s); assay type: functional
# [11] = AUC(0 to infinity) in Sprague-Dawley rat at 10 mg/kg, iv by LC-MS/MS analysis; assay type: ADME, organism-based; parameters: time infinity, dose 10 mg/kg, route intravenous; conditions: plasma; how it was run: as §2
# [12] = Half life in Sprague-Dawley rat at 1 mg/kg, po administered via gavage measured under fasted conditions by LC-MS/MS analysis; assay type: ADME, organism-based; parameters: dose 1 mg/kg, route oral; conditions: in vivo
# [13] = Apparent oral clearance in Sprague-Dawley rat at 1 mg/kg, po administered via gavage measured under fasted conditions by LC-MS/MS analysis; assay type: ADME, organism-based; parameters: dose 1 mg/kg, route oral; conditions: in vivo; how it was run: as §1
# [14] = Apparent volume of distribution in Sprague-Dawley rat at 10 mg/kg, po administered via gavage measured under fasted conditions by LC-MS/MS analysis; assay type: ADME, organism-based; parameters: dose 10 mg/kg, route oral; conditions: in vivo; how it was run: as §1
# [15] = AUC(0 to infinity) in Sprague-Dawley rat at 0.1 mg/kg, iv administered as bolus injection measured under fasted conditions by LC-MS/MS analysis; assay type: ADME, organism-based; parameters: time infinity, dose 0.1 mg/kg, route intravenous; conditions: plasma; how it was run: as §4
# [16] = Volume of distribution in Sprague-Dawley rat at 10 mg/kg, iv by LC-MS/MS analysis; assay type: ADME, organism-based; parameters: dose 10 mg/kg, route intravenous; conditions: in vivo
# [17] = Phase 1 metabolic stability in mouse liver microsomes assessed as compound remaining at 10 uM measured for 1 hr by LC-MS/MS analysis; assay type: ADME; conditions: read-out: Stability
# How it was run: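 Liver microsomes (0.5 mg/ml) were incubated with 10 µM compound (final) in 100 mM potassium phosphate, pH 7.4. An NADPH-regenerating system was present: 1.3 mM NADPH, 3.3 mM glucose 6-phosphate, 3.3 mM MgCl2, 0.4 U/ml G6PDH and 50 µM sodium citrate. Runs were in duplicate, with samples taken up to 1 h and quenched with acetonitrile containing internal standard. Loss of compound was followed by LC-MS/MS.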
# [18] = Cmax in Sprague-Dawley rat at 10 mg/kg, iv by LC-MS/MS analysis; assay type: ADME, organism-based; parameters: dose 10 mg/kg, route intravenous; conditions: in vivo; how it was run: as §2
# [19] = Apparent volume of distribution in cynomolgus monkey at 5 mg/kg, po by LC-MS/MS analysis; assay type: ADME, organism-based, Macaca fascicularis; parameters: dose 5 mg/kg, route oral; conditions: in vivo
# How it was run: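 Cynomolgus monkeys (n = 3) dosed orally at a nominal 5 mg/kg in TCEP-treated 50 mM HEPES solution. Blood taken via iliac or femoral arterial cannula up to 9 days into heparin/NEM tubes. Plasma analyzed by LC-MS/MS. Cl/F and Vd/F derived noncompartmentally.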
# [20] = Drug recovery in cynomolgus monkey serum protein binding experiment; conditions: in vitro
# [21] = Cmax in Sprague-Dawley rat plasma at 10 mg/kg/day, po administered for 5 days by LC-MS/MS analysis; assay type: ADME, organism-based; parameters: dose 10 mg/kg/day, route oral; how it was run: as §3
structure (smiles),measurement,setting,value
O=C(O)c1cccc(-c2cccc(CCS)c2C(=O)O)c1,Cmax,[1],13 µg/mL
same,"fraction unbound at 1 h, 10 µM",[2],0.025
same,Tmax,[3],0.29 h
same,AUC(0-t),[4],86.7 µg·h/mL
same,half-life,[5],4.07 h
same,Cmax,[6],453 ng/g
same,"remaining at 1 h, 10 µM",[7],> 90%
same,"remaining at 1 h, 10 µM",[8],> 90%
same,AUC(0-t),[9],1.8 µg·h/mL
same,half-life,[10],3.55 h
same,Time,Rattus norvegicus,-1.36 s
same,AUC(0-inf),[11],87 µg·h/mL
same,half-life,[12],3.72 h
same,CL/F,[13],0.33 L/h/kg
same,Vd/F,[14],1.44 L/kg
same,AUC(0-inf),[15],1.97 µg·h/mL
same,Vd,[16],19 L/kg
same,"remaining at 1 h, 10 µM",[17],> 90%
same,Cmax,[18],57.2 µg/mL
same,Vd/F,[19],0.79 L/kg
same,Drug recovery,[20],80%
same,Cmax,[21],6.08 µg/mL
